Experimental data published in the RNAGym collection of RNA variant scans (doi:10.1126/science.aae0568).
Fewer inactive variants are shown than the library holds.

B1: tRNA (parent)
chain: GUUCCGUUGGCGUAAUGGUAACGCGUCUCCCUCCUAAGGAGAAGACUGCGGGUUCGAGUCCCGUACGGAACG

Variants of: B1
Test: yeast fitness relative to wild type (ratio to wild type); higher = fitter; tRNA-Arg(CCU), competitive growth, 37 C, YPD
How it was run: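 The tRNA-Arg(CCU) gene variants were made by chemical synthesis with a 3% per-site mutation rate at 69 sites and inserted at the native genomic locus of Saccharomyces cerevisiae. After pooling, the strains were competed in YPD at 37°C for 24 hours in six parallel replicates. Gene amplicons from the start population and each end population were read by 100-nucleotide paired-end sequencing, and Darwinian fitness relative to wild type was taken from genotype frequency changes. Genotypes needed ≥ 100 starting reads, and estimates < 0.5 were set to 0.5.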

Going from G50C A65G to G50C C55A A57C, the yeast fitness falls from 0.766 to 0.559.

Going from G50C C55G to G50C C55G C60A, the yeast fitness rises from 0.56 to 0.63.

First: G50C C55U
Second: G50C C60U C62A
The yeast fitness of the first is higher: 0.716 for the first, 0.676 for the second.

Compared with G50C C61U, G50C C62G C66U is higher in yeast fitness: 0.609 for the first, 0.968 for the second.

Going from G50C G51A to G50C G52A, the yeast fitness falls from 0.76 to 0.607.

Going from G50C G56A to G50C G68C, the yeast fitness rises from 0.635 to 0.715.

Going from G50C U53C to G50C U54A C61A, the yeast fitness rises from 0.614 to 0.676.

Compared with G50C U54C, G50C U59A is higher in yeast fitness: 0.635 for the first, 0.703 for the second.

Compared with G50U G68C, G51A A57U A65U is lower in yeast fitness: 0.804 for the first, at most 0.5 for the second.

G51A A57U A65U G68A A70U and G51A A65U A69C cannot be ordered by yeast fitness: at most 0.5 for the first, at most 0.5 for the second.

Compared with G51A C55G, G51A C60G A65C is lower in yeast fitness: 0.648 for the first, at most 0.5 for the second.

First: G51A C60U G67A
Second: G51A C60U G68A
The yeast fitness of the first is higher: 0.567 for the first, at most 0.5 for the second.

Compared with G51A C61A G68C, G51A C61U A65G A69C is higher in yeast fitness: at most 0.5 for the first, 1.07 for the second.

G51A G52U C62A and G51A G56A C62G cannot be ordered by yeast fitness: at most 0.5 for the first, at most 0.5 for the second.

First: G51A G58C
Second: G51A G63U C66A
The yeast fitness of the first is higher: 0.901 for the first, at most 0.5 for the second.

First: G51A U53A
Second: G51A U53G G58A
The yeast fitness of the first is higher: 0.534 for the first, at most 0.5 for the second.

First: G51A U54C
Second: G51A U59C
The yeast fitness of the first is higher: 0.715 for the first, 0.692 for the second.

Compared with G51A U64C G67C A69G, G51C A65G is lower in yeast fitness: 0.854 for the first, 0.593 for the second.

G51C C60G G67U and G51C C60U G63A U64G cannot be ordered by yeast fitness: at most 0.5 for the first, at most 0.5 for the second.

First: G51C C61G A70C
Second: G51C C61U
The yeast fitness of the first is lower: 0.542 for the first, 0.604 for the second.

G51C C62G G68A A70U and G51C G56A G58C cannot be ordered by yeast fitness: at most 0.5 for the first, at most 0.5 for the second.

First: G51C U53A
Second: G51C U59G
The yeast fitness of the first is higher: 0.544 for the first, 0.508 for the second.

Compared with G51U A69C, G51U A70G is lower in yeast fitness: 0.824 for the first, 0.707 for the second.

Compared with G52A A57G, G52A A57G G58A is lower in yeast fitness: 0.852 for the first, 0.565 for the second.

Going from G52A A65C to G52A A69C, the yeast fitness falls from 0.848 to 0.738.

Compared with G52A A70U, G52A C60U is lower in yeast fitness: 0.767 for the first, 0.579 for the second.

First: G52A C61U G68A
Second: G52A C62U
The yeast fitness of the first is lower: 0.561 for the first, 0.765 for the second.

Going from G52A C66A A69U to G52A C66G G68C, the yeast fitness rises from 0.551 to 0.65.

Going from G52A G56A to G52A G56A A65U A70G, the yeast fitness falls from 0.727 to at most 0.5.

Compared with G52A G56C, G52A G58A C60G is lower in yeast fitness: 0.687 for the first, at most 0.5 for the second.

First: G52A G58C
Second: G52A G67A
The yeast fitness of the first is lower: 0.801 for the first, 0.831 for the second.

Going from G52A U54A to G52A U59A C61A, the yeast fitness falls from 0.537 to at most 0.5.

G52C A57U A69U and G52C A65U G67C cannot be ordered by yeast fitness: at most 0.5 for the first, at most 0.5 for the second.

Compared with G52C A69U, G52C C55U is lower in yeast fitness: 0.707 for the first, 0.522 for the second.

G52C C55U A65U and G52C C55U G63A A65U cannot be ordered by yeast fitness: at most 0.5 for the first, at most 0.5 for the second.

Going from G52C C61A to G52C C61U, the yeast fitness rises from at most 0.5 to 0.66.

Going from G52C C62U to G52C C66A, the yeast fitness falls from 0.559 to 0.538.

Going from G52C C66G to G52C G56C, the yeast fitness falls from 0.6 to at most 0.5.

Going from G52C G63C to G52C G63C A69C, the yeast fitness falls from 0.577 to at most 0.5.

Compared with G52C G67A, G52C G68A is lower in yeast fitness: 0.709 for the first, 0.583 for the second.

Going from G52C U64G to G52U A65G, the yeast fitness rises from 0.614 to 0.793.

Going from G52U C55A to U53A A57U C60A A70U, the yeast fitness falls from 0.555 to at most 0.5.

Going from U53A A70C to U53A C55A C62U G63A A65U, the yeast fitness falls from 0.769 to at most 0.5.

First: U53A C55G
Second: U53A C60G
The yeast fitness of the first is lower: 0.588 for the first, 0.617 for the second.

Going from U53A C60G G67A A70C to U53A C62G, the yeast fitness rises from at most 0.5 to 0.598.

Going from U53A C62U A69U to U53A C66U, the yeast fitness rises from at most 0.5 to 0.709.

Compared with U53A G56A A65U, U53A G67U is higher in yeast fitness: at most 0.5 for the first, 0.657 for the second.

Going from U53A G68C to U53A U59C, the yeast fitness falls from 0.6 to 0.555.

Going from U53C A57C to U53C A57C A65U, the yeast fitness falls from 0.54 to at most 0.5.

First: U53C A57G
Second: U53C A70U
The yeast fitness of the first is lower: 0.79 for the first, 0.848 for the second.

Compared with U53C C60G, U53C C61A G68A is lower in yeast fitness: 0.784 for the first, 0.58 for the second.

Compared with U53C C62U, U53C G56A is higher in yeast fitness: 0.737 for the first, 0.802 for the second.

Compared with U53C G58C, U53C G67A is lower in yeast fitness: 0.977 for the first, 0.808 for the second.

Going from U53C G68C to U53C U64C, the yeast fitness falls from 0.846 to 0.817.

First: U53G A57G
Second: U53G A57G C62U
The yeast fitness of the first is lower: 0.584 for the first, 0.62 for the second.

Compared with U53G G56C G67A, U53G G63A is higher in yeast fitness: at most 0.5 for the first, 0.553 for the second.

Compared with U53G U54A C62U, U53G U64G A69C is higher in yeast fitness: 0.549 for the first, 0.841 for the second.

First: U54A A57C
Second: U54A A57U G63C A69U
The yeast fitness of the first is higher: 0.555 for the first, at most 0.5 for the second.

Going from U54A A65G to U54A A65U, the yeast fitness rises from 0.584 to 0.618.

Going from U54A A69U to U54A C55A C66G, the yeast fitness rises from 0.671 to 0.714.

Compared with U54A C62A, U54A C62G is higher in yeast fitness: 0.595 for the first, 0.637 for the second.

First: U54A C62U G68A
Second: U54A C62U G68U
The yeast fitness of the first is higher: 0.504 for the first, at most 0.5 for the second.

U54A U59C C61G and U54C A57G G63C A65C cannot be ordered by yeast fitness: at most 0.5 for the first, at most 0.5 for the second.

Going from U54C A57U to U54C A65U, the yeast fitness rises from 0.595 to 0.894.

First: U54C A70C
Second: U54C A70G
The yeast fitness of the first is lower: 0.925 for the first, 0.973 for the second.

Compared with U54C C55A, U54C C55U is higher in yeast fitness: 0.635 for the first, 0.72 for the second.

Compared with U54C C60G, U54C C61A G68U is lower in yeast fitness: 0.539 for the first, at most 0.5 for the second.

Compared with U54C C66G, U54C G67A is higher in yeast fitness: 0.803 for the first, 0.817 for the second.

Going from U54C G67C to U54C G68C, the yeast fitness falls from 0.944 to 0.776.

U54C U59G A70G and U54G A57G are the same in yeast fitness: 0.615 for the first, 0.615 for the second.

U54G A57U A65U and U54G C55G A65U cannot be ordered by yeast fitness: at most 0.5 for the first, at most 0.5 for the second.

Going from U54G C55U to U54G C60G G63C, the yeast fitness falls from 0.511 to at most 0.5.

Going from U54G C61U G67C to U54G G58A, the yeast fitness rises from at most 0.5 to 0.544.

First: U54G G63C A69C
Second: U54G G63U
The yeast fitness of the first is higher: 0.535 for the first, at most 0.5 for the second.

Compared with U54G G67A, U54G G67C is lower in yeast fitness: 0.637 for the first, at most 0.5 for the second.

Going from U54G G68A to U54G U59C A69U, the yeast fitness falls from 0.541 to at most 0.5.

C55A A57C G58A and C55A A57G U64A cannot be ordered by yeast fitness: at most 0.5 for the first, at most 0.5 for the second.

Going from C55A A65U to C55A A69C, the yeast fitness rises from 0.572 to 0.613.

First: C55A A70G
Second: C55A C61A
The yeast fitness of the first is lower: 0.557 for the first, 0.579 for the second.

Compared with C55A C61U G68A A70G, C55A C62A is higher in yeast fitness: at most 0.5 for the first, 0.518 for the second.

C55A C62G G67A and C55A C66G cannot be ordered by yeast fitness: at most 0.5 for the first, at most 0.5 for the second.

Going from C55A C66U to C55A G56A, the yeast fitness falls from 0.694 to 0.514.

Compared with C55A G58A, C55A G58C is lower in yeast fitness: 0.55 for the first, 0.534 for the second.

For C55A G63A, the yeast fitness was 0.55.
